According to ChEMBL document CHEMBL1158424, “Design, synthesis and biological investigation of certain pyrazole-3-carboxylic acid derivatives as novel carriers for nitric oxide” (Bioorg Med Chem, 2009):
≈ marks a conversion by molar mass, not a printed value. Calls of active or inactive are those of the source. The calls are words filed in the database; no cut-off is given here.

Tests used:
[1] = test system: Pseudomonas aeruginosa; assay: Antibacterial activity against Pseudomonas aeruginosa after 24 hrs by agar cup diffusion method; assay type: functional
Method in brief: (§1)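 Nutrient agar seeded with culture, poured 3–4 mm; six 10 mm cups per plate, one as DMF solvent control. Compounds dissolved in DMF (stock 1 mg/mL), two-fold serial dilutions 32–512 µg/mL, 0.1 mL per cup. Incubation 24 h at 37 °C; inhibition zone diameter read in mm. MIC taken as intercept of log concentration versus zone diameter plot; ciprofloxacin reference.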

[2] = test system: Escherichia coli; assay: Antibacterial activity against Escherichia coli C-600 after 24 hrs by agar cup diffusion method; assay type: functional; method in brief: as §1
[3] = test system: Rattus norvegicus; assay: Antiinflammatory activity in albino rat assessed as inhibition of carrageenan-induced paw edema at 100 mg/kg, po administered 30 mins prior to carrageenan challenge measured after 4 hrs; assay type: functional
Method in brief: (§2)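 Male albino rats, 140–150 g, groups of 5, acclimatized 3 days, water only on the last day. Oral dosing in carboxymethylcellulose vehicle 30 min before subplantar 1% carrageenan (0.1 mL) into one hind paw; contralateral paw given saline. Paw thickness by digital plethysmometer at 0–5 h. Percent inhibition from difference between paws, treated versus vehicle control; indomethacin reference; mean ± SEM.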

[4] = test system: Rattus norvegicus; assay: Antiinflammatory activity in albino rat assessed as inhibition of carrageenan-induced paw edema at 100 mg/kg, po administered 30 mins prior to carrageenan challenge measured after 1 hr; assay type: functional; method in brief: as §2
[5] = test system: Rattus norvegicus; assay: Antiinflammatory activity in albino rat assessed as inhibition of carrageenan-induced paw edema at 100 mg/kg, po administered 30 mins prior to carrageenan challenge measured after 5 hrs; assay type: functional; method in brief: as §2
[6] = test system: Bacillus subtilis; assay: Antibacterial activity against Bacillus subtilis after 24 hrs by agar cup diffusion method; assay type: functional; method in brief: as §1
[7] = test system: Staphylococcus aureus; assay: Antibacterial activity against Staphylococcus aureus NCTC 6571 after 24 hrs by agar cup diffusion method; assay type: functional; method in brief: as §1
[8] = test system: Rattus norvegicus; assay: Antiinflammatory activity in albino rat assessed as inhibition of carrageenan-induced paw edema at 100 mg/kg, po administered 30 mins prior to carrageenan challenge measured after 2 hrs; assay type: functional; method in brief: as §2
[9] = test system: Rattus norvegicus; assay: Gastrointestinal toxicity in albino rat assessed as ulcer index at 100 mg/kg, po; assay type: organism-based; set-up: dose 100 mg/kg, route oral; conditions: in vivo
Method in brief: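 Rats from the paw edema study killed by ether overdose; stomachs removed, opened and examined for visible lesions. Each lesion scored 0–5 by length (0 none, 1 petechiae, 2 <1 mm, 3 1–2 mm, 4 2–4 mm, 5 >4 mm erosions). Scores summed per rat; group ulcer index is the mean lesion score.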

[10] = test system: Rattus norvegicus; assay: Antiinflammatory activity in albino rat assessed as inhibition of carrageenan-induced paw edema at 100 mg/kg, po administered 30 mins prior to carrageenan challenge measured after 3 hrs; assay type: functional; method in brief: as §2
[11] = Nitric oxide release in phosphate buffer at pH 7.4 after 1 hr by Griess diazotization reaction method in presence of L-cysteine; set-up: concentration or dose not given beside the values
Method in brief: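 Incubation in pH 7.4 phosphate buffer with L-cysteine for 1 h at 37 °C. Then 1 mL of mixture treated with Griess reagent (sulfanilamide, N-naphthylethylenediamine, phosphoric acid); absorbance read at 540 nm after 25 min. Nitrite quantified against sodium nitrite standard curve; % release = found/theoretical NO × 100.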

[12] = test system: Rattus norvegicus; assay: Gastrointestinal toxicity in albino rat assessed as incidence of gastric ulceration at 100 mg/kg, po by histopathological study; assay type: organism-based, Stomach; set-up: dose 100 mg/kg, route oral; conditions: in vivo
Method in brief: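 Gastric sections dewaxed, rehydrated, stained with haematoxylin 5–7 min, differentiated in 1% HCl in 70% alcohol, stained with 1% eosin 10 min, dehydrated, cleared in xylene, mounted and examined by light microscopy.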

[13] = test system: Rattus norvegicus; assay: Gastroprotective activity in albino rat assessed as preventive index at 100 mg/kg, po; assay type: functional
Method in brief: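 Preventive index = (UI of ulcered group − UI of treated group)/UI of ulcered group × 100. UI from lesion scoring (0–5 by erosion length) of stomachs of rats from the paw edema study.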

| SMILES | MIC [1] | MIC ([2]; C-600, 24 h) | inhibition in vivo at 100 mg/kg [3] | inhibition in vivo at 100 mg/kg [4] | inhibition in vivo at 100 mg/kg [5] | MIC [6] | MIC [7] | inhibition in vivo at 100 mg/kg [8] | UI [9] | inhibition in vivo at 100 mg/kg [10] | Activity [11] | Activity [12] | PI [13] | MIC ([7]; NCTC 6571, 24 h) | MIC [2] |
| --- | --- | --- | --- | --- | --- | --- | --- | --- | --- | --- | --- | --- | --- | --- | --- |
| O=C(O)c1nn(-c2ccccc2)c(-c2ccccc2)c1C(=O)c1ccccc1 | 1.92 µg/mL (≈ 5.21 µM) | 16.1 µg/mL (≈ 43.7 µM) | 51.5% | 32.7% | 56.6% | 10.8 µg/mL (≈ 29.2 µM) | inactive | 35% | 8 | 36.5% |  |  |  |  |  |
| C/C(=N\O)c1ccc(NC(=O)c2nn(-c3ccccc3)c(-c3ccccc3)c2C(=O)c2ccccc2)cc1 | 27.2 µg/mL (≈ 54.4 µM) | 1.62 µg/mL (≈ 3.24 µM) | 51.5% | 16.4% | 62.3% | 90.4 µg/mL (≈ 181 µM) | inactive | 33.3% | 4 | 33.3% | 11.6% |  |  |  |  |
| O=C(OCCBr)c1nn(-c2ccccc2)c(-c2ccccc2)c1C(=O)c1ccccc1 | 6.04 µg/mL (≈ 12.7 µM) | 24 µg/mL (≈ 50.6 µM) | 41.2% | 25.4% | 52.2% | 47.5 µg/mL (≈ 99.9 µM) | inactive | 28.4% | 11 | 30.2% |  |  |  |  |  |
| Cc1ccc(NC(=O)c2nn(-c3ccccc3)c(-c3ccccc3)c2/C(=N/O)c2ccccc2)cc1 | 7.99 µg/mL (≈ 16.9 µM) | 28.6 µg/mL (≈ 60.6 µM) | 45.6% | 12.7% | 82.6% | 2.87 µg/mL (≈ 6.07 µM) | inactive | 20% | 3 | 36.5% | 10.1% |  |  |  |  |
| O=C(c1ccccc1)c1c(C(=O)N2CCN(C(=O)CO[N+](=O)[O-])CC2)nn(-c2ccccc2)c1-c1ccccc1 | 93.3 µg/mL (≈ 173 µM) | 64 µg/mL (≈ 119 µM) | 45.6% | 45.5% | 68.1% | 2.45 µg/mL (≈ 4.54 µM) | inactive | 30% | 5.5 | 43% | 13.8% | Non-toxic | 76.08% |  |  |
| O=C(c1ccccc1)c1c(C(=O)N2CCNCC2)nn(-c2ccccc2)c1-c1ccccc1 | 84.5 µg/mL (≈ 194 µM) | 1.92 µg/mL (≈ 4.4 µM) | 51.5% | 35% | 66.7% | 2.18 µg/mL (≈ 4.99 µM) | inactive | 41.7% | 23 | 28.6% |  | Toxic |  |  |  |
| O=C(OCCO)c1nn(-c2ccccc2)c(-c2ccccc2)c1C(=O)c1ccccc1 | 1.29 µg/mL (≈ 3.13 µM) | 7.95 µg/mL (≈ 19.3 µM) | 68.6% | 19.7% | 71.7% | 3.88 µg/mL (≈ 9.41 µM) | inactive | 51.5% | 9 | 66.4% |  |  |  |  |  |
| O=C(O)c1ccc(NC(=O)c2nn(-c3ccccc3)c(-c3ccccc3)c2/C(=N/O)c2ccccc2)cc1 | 13.6 µg/mL (≈ 27.1 µM) | 2.8 µg/mL (≈ 5.57 µM) | 61.8% | 45.5% | 81.2% | 29.5 µg/mL (≈ 58.7 µM) |  | 45% | 8.5 | 47.6% | 9.3% |  |  | 50.5 µg/mL (≈ 100 µM) |  |
| O=C(Nc1ccc(S(=O)(=O)Nc2ncccn2)cc1)c1nn(-c2ccccc2)c(-c2ccccc2)c1/C(=N/O)c1ccccc1 | 23.3 µg/mL (≈ 37.9 µM) | 30.9 µg/mL (≈ 50.1 µM) | 51.5% | 16.4% | 56.5% | 54.7 µg/mL (≈ 88.8 µM) | inactive | 26.7% | 7.6 | 31.7% | 7.4% |  |  |  |  |
| Cc1ccc(NC(=O)c2nn(-c3ccccc3)c(-c3ccccc3)c2C(=O)c2ccccc2)cc1 | 4.3 µg/mL (≈ 9.4 µM) | 16.1 µg/mL (≈ 35.3 µM) | 30.2% | 42.5% | 51.2% | 33.8 µg/mL (≈ 73.9 µM) | inactive | 29.1% | 4 | 28.3% |  |  |  |  |  |
| O=C(Nc1ccc(Cl)cc1)c1nn(-c2ccccc2)c(-c2ccccc2)c1/C(=N/O)c1ccccc1 | 10.3 µg/mL (≈ 20.9 µM) | 14.1 µg/mL (≈ 28.6 µM) | 55.9% | 23.6% | 60.9% | 5.82 µg/mL (≈ 11.8 µM) |  | 23.3% | 7.5 | 47.6% | 7.8% | Non-toxic |  | 90.4 µg/mL (≈ 183 µM) |  |
| O=C(Nc1ccc(Cl)cc1)c1nn(-c2ccccc2)c(-c2ccccc2)c1C(=O)c1ccccc1 | 25.1 µg/mL (≈ 52.5 µM) |  | 36.5% | 45.5% | 55.9% | inactive | inactive | 40% | 20.3 | 35% |  | Toxic |  |  | inactive |
| COc1ccc2c(c1)c(CC(=O)O)c(C)n2C(=O)c1ccc(Cl)cc1 [INDOMETHACIN] |  |  |  |  |  |  |  |  | 69.5 |  |  |  |  |  |  |
| O=C(c1ccccc1)c1c(C(=O)N2CCN(C(=O)CCl)CC2)nn(-c2ccccc2)c1-c1ccccc1 | 61.5 µg/mL (≈ 120 µM) | 1.37 µg/mL (≈ 2.67 µM) |  |  |  | 11.2 µg/mL (≈ 21.8 µM) | inactive |  |  |  |  |  |  |  |  |
| COc1ccc(NC(=O)c2nn(-c3ccccc3)c(-c3ccccc3)c2C(=O)c2ccccc2)cc1 | 22.9 µg/mL (≈ 48.4 µM) | 4.5 µg/mL (≈ 9.5 µM) | 43% | 40% | 52.9% | 43.8 µg/mL (≈ 92.5 µM) | inactive | 42.5% | 33.3 | 28.3% |  |  |  |  |  |
| CC(=O)c1ccc(NC(=O)c2nn(-c3ccccc3)c(-c3ccccc3)c2C(=O)c2ccccc2)cc1 | 32.4 µg/mL (≈ 66.7 µM) | 39.9 µg/mL (≈ 82.2 µM) | 47.6% | 29.1% | 61.8% | 1.75 µg/mL (≈ 3.6 µM) | inactive | 45.5% | 11 | 45% |  |  |  |  |  |
| O=C(O)c1ccc(NC(=O)c2nn(-c3ccccc3)c(-c3ccccc3)c2C(=O)c2ccccc2)cc1 | 25.3 µg/mL (≈ 52 µM) | 30.9 µg/mL (≈ 63.4 µM) | 41.2% | 23.6% | 46.4% | 34.8 µg/mL (≈ 71.4 µM) |  | 25% | 17 | 27% |  |  |  | 64 µg/mL (≈ 131 µM) |  |
| O=C(OCCO[N+](=O)[O-])c1nn(-c2ccccc2)c(-c2ccccc2)c1C(=O)c1ccccc1 | 11.3 µg/mL (≈ 24.7 µM) | 15.3 µg/mL (≈ 33.4 µM) | 58.8% | 29.1% | 71% | 21.7 µg/mL (≈ 47.4 µM) | inactive | 35% | 7.5 | 47.6% | 7.1% |  |  |  |  |
| O=C(Nc1ccc(S(=O)(=O)Nc2ncccn2)cc1)c1nn(-c2ccccc2)c(-c2ccccc2)c1C(=O)c1ccccc1 | 44.3 µg/mL (≈ 73.8 µM) |  | 27% | 18.2% | 41.2% | 47 µg/mL (≈ 78.3 µM) | inactive | 18.2% | 9.3 | 25% |  |  |  |  | inactive |
| O=C(O)c1cn(C2CC2)c2cc(N3CCNCC3)c(F)cc2c1=O [CIPROFLOXACIN] | 30.8 µg/mL (≈ 93 µM) | 1.2 µg/mL (≈ 3.62 µM) |  |  |  | 0.61 µg/mL (≈ 1.84 µM) |  |  |  |  |  |  |  | 52.4 µg/mL (≈ 158 µM) |  |
| COc1ccc(NC(=O)c2nn(-c3ccccc3)c(-c3ccccc3)c2/C(=N/O)c2ccccc2)cc1 | 9.7 µg/mL (≈ 19.9 µM) | 2.88 µg/mL (≈ 5.9 µM) | 51.5% | 30.9% | 56.5% | 43.9 µg/mL (≈ 89.8 µM) | inactive | 25% | 8.5 | 36.5% | 8% |  | 74% |  |  |
